High-throughput results from PubChem BioAssay.
Hits are enriched below; roughly 4.1% of the tested compounds scored in any of these assays.
Cl transport mod: modulators of human KCC2 chloride dependent transport | Q9H2X9 | KCC2 cells, thallium flux FluoZin-2 fluorescence | B-score of Tl+ flux slope (higher = more flux/activation; lower = inhibition) at 10 µM | hit rate 2.2% among 190,000;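 active means thallium flux slope and its plate-corrected score both differing from the plate sample mean at a set confidence after two filtering rounds, in either direction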;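 further: slope of fluorescence scaled to starting intensity during 10 to 20 s after thallium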
KCNQ1 block: human KCNQ1 channel inhibition; CHO-K1 KCNQ1, FluxOR thallium flux fluorescence; active compounds read high; hit rate 1.3% among 310,000; B-score at 10 µM; AID 2642; P51787;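 active means compounds whose thallium flux B-score, printed positive for inhibition, exceeds three library SD while starting fluorescence stays within three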;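 further: channel opened by potassium depolarization with thallium stimulus after 20 min compound exposure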
hERG rescue: shields human hERG channel from block by proarrhythmic agents | Q12809 | CHO-hERG, FluxOR thallium flux, dofetilide IC70 present | activation (rescue from dofetilide block), less the hit threshold, % at 10 µM | hit rate 0.51% among 310,000;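 active means activation above the mean of controls blocked by dofetilide plus 5 SD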;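 further: thallium influx through hERG after potassium depolarization seen as dye fluorescence rise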
Target sequence (Q12809 whole entry, looked up): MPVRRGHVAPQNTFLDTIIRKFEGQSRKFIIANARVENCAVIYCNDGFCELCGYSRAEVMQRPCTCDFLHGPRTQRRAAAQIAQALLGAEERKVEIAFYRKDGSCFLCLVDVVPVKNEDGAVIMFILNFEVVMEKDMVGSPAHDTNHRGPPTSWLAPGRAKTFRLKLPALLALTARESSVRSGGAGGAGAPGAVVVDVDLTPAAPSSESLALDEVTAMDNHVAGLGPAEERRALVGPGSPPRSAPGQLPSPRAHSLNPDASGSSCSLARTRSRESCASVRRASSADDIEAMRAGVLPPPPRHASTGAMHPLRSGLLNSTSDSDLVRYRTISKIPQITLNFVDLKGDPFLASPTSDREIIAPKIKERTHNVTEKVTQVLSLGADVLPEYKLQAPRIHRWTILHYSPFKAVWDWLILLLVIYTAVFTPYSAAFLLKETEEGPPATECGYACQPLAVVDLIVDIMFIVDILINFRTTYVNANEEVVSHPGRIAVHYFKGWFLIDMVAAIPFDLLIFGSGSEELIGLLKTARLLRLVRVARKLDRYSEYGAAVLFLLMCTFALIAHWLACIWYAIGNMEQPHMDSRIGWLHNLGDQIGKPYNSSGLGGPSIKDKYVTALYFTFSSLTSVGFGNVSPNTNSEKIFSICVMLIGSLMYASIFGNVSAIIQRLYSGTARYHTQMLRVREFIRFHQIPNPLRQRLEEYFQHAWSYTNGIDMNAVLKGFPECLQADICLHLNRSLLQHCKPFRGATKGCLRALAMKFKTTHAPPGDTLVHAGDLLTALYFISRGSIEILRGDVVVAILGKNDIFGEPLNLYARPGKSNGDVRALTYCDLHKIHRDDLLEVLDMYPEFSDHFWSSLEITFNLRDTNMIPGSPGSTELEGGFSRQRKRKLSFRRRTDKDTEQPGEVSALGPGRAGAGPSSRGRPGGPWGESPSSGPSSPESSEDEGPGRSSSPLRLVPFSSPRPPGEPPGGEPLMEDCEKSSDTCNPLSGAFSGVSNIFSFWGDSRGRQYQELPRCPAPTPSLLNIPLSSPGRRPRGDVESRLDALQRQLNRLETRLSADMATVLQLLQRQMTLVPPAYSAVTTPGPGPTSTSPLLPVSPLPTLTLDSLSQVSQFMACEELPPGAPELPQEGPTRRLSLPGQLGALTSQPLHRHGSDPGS
KCNQ1 pot: potentiators or activators of human KCNQ1 potassium channel; P51787; CHO-K1 KCNQ1, thallium flux FluxOR fluorescence; active compounds read high; B-score at 10 µM; hit rate 0.35% among 310,000; AID 2648;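 active means fluorescence ratio B-score, a plate-corrected score, at least three library SD, with initial intensity B-score within 5 SD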
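System: CHO-K1 cells stably expressing KCNQ1 / Medium: assay buffer for compound exposure, DMSO matched across wells / Reagent: thallium- and potassium-containing depolarizing buffer / Compound: one concentration, matched DMSO / Incubation: 20 min compound pretreatment at room temperature / Measured by: kinetic FluxOR fluorescence, 10 s baseline plus 110 s post-stimulus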
KCNK3 block: human KCNK3 channel inhibition, primary screen | AID 602410 | B-score at 10 µM | CHO-KCNK3 thallium flux, FluxOR fluorescence; active compounds read low | hit rate 0.84% among 340,000 | O14649;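 active means B-score under library mean minus 4 SD, starting fluorescence ratio at most library mean plus 5 SD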;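 further: more negative B-score means stronger inhibition of thallium flux through KCNK3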
KCNK9 block: blocks the human KCNK9 two-pore domain potassium channel; HEK293 KCNK9, FluxOR thallium flux fluorescence; active compounds read low; B-score at 10 µM; hit rate 1.2% among 310,000;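 active means ratio B-score over 3 SD below the library mean, with starting fluorescence within 5 SD of its mean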;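 further: negative B-score means less thallium flux so channel inhibition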
KCNK3 inh conf: human KCNK3 channel inhibition, confirmation assay; shares compounds with KCNK3 block; CHO-KCNK3 thallium flux, FluxOR fluorescence; 0% buffer, 100% carvedilol maximal block; ratio percent of control, % at 10 µM; hit rate 99% among 2,400;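 active means ratio percent of control, averaged over triplicates, above buffer control mean plus 5 SD, cut at about 64% in these data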;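 further: ratio is the fluorescence rise from min to max over baseline after thallium stimulus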
KCNK3 noninduced: KCNK3 inhibitor counter-screen hit in non-induced cells; shares compounds with KCNK3 block; non-induced KCNK3 parental cells, FluxOR thallium flux; active compounds read low; thallium flux ratio (lower = more inhibition) at 10 µM; hit rate 40% among 2,400; AID 651747;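 active means thallium flux ratio, averaged over three wells, more than 5 SD below the buffer control mean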;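 further: host cells are CHO cells without KCNK3 induction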
A number is an active result; . = inactive; / = not tested or not shown.

SMILES	Cl transport mod	KCNQ1 block	hERG rescue	KCNQ1 pot	KCNK3 block	KCNK9 block	KCNK3 inh conf	KCNK3 noninduced
Nc1cccc(C#Cc2ccc3c(c2)C(=O)/C(=C/c2ccsc2)O3)c1	/	/	/	/	.	/	/	/
CC(C)CN(C(=O)c1cc(=O)[nH]c2ccccc12)c1c(N)n(Cc2ccccc2)c(=O)[nH]c1=O	/	.	.	.	.	.	/	/
CCOc1cc(/C=N/NC(=O)CN2CCOCC2)ccc1OCc1ccc(Cl)cc1	/	.	.	.	-10.7	.	.	.
Cc1cc(Cn2nc(-c3ccccc3)cc2C(=O)NCc2cccs2)on1	/	.	.	.	.	.	/	/
CC(OC(=O)Cc1n[nH]c(=O)c2ccccc12)C(=O)Nc1ccc(F)cc1 (stereo not drawn)	/	.	.	.	.	.	/	/
COc1ccc(OC)c(-c2csc(NC(=O)Cc3ccc(F)cc3)n2)c1	/	.	.	.	-11.2	.	114.0	.
O=C(/C=C/c1ccccc1Cl)c1cccnc1	.	.	.	.	-9.73	.	86.3	.
CC(Nc1nc(-c2cccnc2)nc2ccccc12)c1ccc(F)cc1 (stereo not drawn)	/	8	.	.	-16.9	-7.86	125.0	.
Cc1ccc2oc(=O)n(CCOc3ccccc3C)c2c1	.	.	.	.	.	.	/	/
COc1ccc(OC)c(-c2csc(NC(=O)C3COc4ccccc4O3)n2)c1 (stereo not drawn)	.	.	.	.	-9.12	.	105.0	0.156
O=C(Nc1cccc2c1CCCC2)c1ccccc1Cl	/	.	.	.	.	.	/	/
O=C(c1cc(-c2cccc(O)c2)on1)N1CCCCCC1	/	.	.	.	-10.8	.	68.0	.
CCCN(CC(=O)Nc1ccccc1C)C(=O)C1CC(=O)N(c2ccc(CC)cc2)C1 (stereo not drawn)	/	/	/	/	.	/	/	/
CCCn1c(N)c(C(=O)CSc2ncn[nH]2)c(=O)n(C)c1=O	/	/	/	/	.	/	/	/
COc1ccc(CCNS(=O)(=O)CCNC(=O)c2ccc(OC)cc2)cc1	/	.	.	.	.	.	/	/
CCOC(=O)c1c(S(=O)(=O)NCC(=O)NCc2ccccc2Cl)c(C)n(C)c1C	/	.	.	.	.	.	/	/
O=C(Nc1cccc(-c2nc3ccccc3c(=O)o2)c1)c1ccccc1	.	.	.	.	-8.71	.	107.7	0.159
CCN1CCN(C(=O)c2cc3nc(-c4ccccc4)cc(C(F)(F)F)n3n2)CC1	/	.	.	.	-8.7	.	.	.
N#Cc1cnc(NCc2ccc(Cl)cc2Cl)nc1	/	.	.	.	-11.7	.	107.7	.
CCOc1ccc(C(C)C)cc1S(=O)(=O)n1ccnc1C	.	.	.	.	.	.	/	/
Cn1c(SCc2cccc(Br)c2)nc2ccccc2c1=O	/	.	.	.	-10.3	.	160.0	0.0823
O=C(COC(=O)c1cc(-c2ccccc2)nc2ccccc12)Nc1ccc2c(c1)OCO2	.	.	.	.	.	.	/	/
Fc1ccc(CSc2nnc(Cc3sc(-c4ccccc4)nc3-c3ccccc3)o2)cc1	.	.	.	.	.	.	/	/
O=C(N/N=C/c1cn(-c2ccccc2)nc1-c1cccnc1)c1ccccc1	.	.	.	.	-9.51	.	98.0	.
COC(=O)c1cncn1Cc1ccccc1	/	/	/	/	.	/	/	/
SMILES	Cl transport mod	KCNQ1 block	hERG rescue	KCNQ1 pot	KCNK3 block	KCNK9 block	KCNK3 inh conf	KCNK3 noninduced
COc1ccc(C2CC(c3ccccc3)=NN2C(=O)CCCC(=O)O)cc1 (stereo not drawn)	/	.	.	.	.	.	/	/
O=[N+]([O-])c1c(Nc2ccc(O)cc2)cc(Cl)c2nonc12	/	9	.	.	-11	.	164.3	0.0537
COc1ccc(CN(C(=O)c2ccco2)c2ccc(C)c(C)c2)cc1	.	.	.	.	-10.5	-7.1	105.3	.
Cc1csc(SCC(=O)c2cc(C)n(Cc3cccs3)c2C)n1	/	.	.	.	-9.5	.	132.7	0.139
COC(=O)C1=C(C)N(C2CCCCC2)C(=O)/C1=C\c1cccs1	.	.	.	.	-9.8	.	98.0	0.139
C=CCn1c(SCC(=O)N2CC(=O)Nc3ccccc32)nc2scc(-c3cccs3)c2c1=O	/	.	.	.	-13	-7.43	109.7	.
Cc1ccc(C)c(NC(=S)NCc2ccc3[nH]c4c(c3c2)CCCC4)c1	.	.	.	.	-13.5	.	119.7	0.142
Cc1noc(C)c1COc1ccccc1C(=O)NCc1ccccc1Cl	/	.	.	.	-8.82	.	104.7	.
CCn1c(SCc2cccc(OC)c2)nc2ccccc2c1=O	/	.	.	.	-10.5	.	128.0	0.126
O=C(c1cc(COc2ccc(F)cc2Cl)on1)N1CCCCCC1	/	.	.	.	.	.	/	/
Cc1cccc(NC(=S)N(Cc2ccco2)C(C)c2cccs2)c1 (stereo not drawn)	.	.	.	.	-9.71	.	94.0	.
CC1CCN(CCn2c(=S)[nH]c3ccccc3c2=O)CC1	/	.	.	.	.	.	/	/
COc1cc(/C=C2\SC(c3ccc(C)cc3)=NC2=O)ccc1O	/	.	.	.	-9.37	.	142.0	0.099
CCCn1c(CNc2ccc(Br)cc2)nc2ccccc21	.	.	.	.	-11.5	.	124.3	0.141
COc1ccccc1C(CNC(=O)c1ccc(NS(=O)(=O)c2ccc3c(c2)OCCO3)cc1)N(C)C (stereo not drawn)	/	.	.	.	.	.	/	/
COc1ccccc1S(=O)(=O)Cc1ccc(C(=O)N2CCN(c3ccc(C)cc3)C(C)C2)o1 (stereo not drawn)	.	.	.	.	.	.	/	/
CSc1ccccc1NC(=O)CN(C)C(C)C(=O)NCc1ccc2c(c1)OCO2 (stereo not drawn)	/	/	/	/	.	/	/	/
CCCCC(=O)Nc1ccc(C(N)=O)cc1	.	.	.	.	.	.	/	/
CC1CCCC(C)N1S(=O)(=O)c1ccc(NC(=O)c2ccccc2C(=O)N2CCOCC2)cc1 (stereo not drawn)	.	.	.	.	-11.7	.	91.0	.
COc1ccc(C)cc1S(=O)(=O)N(C)CC(=O)NCc1ccccn1	/	.	.	.	.	.	/	/
c1ccc(C2CCC(N3CCN(c4ccccc4)CC3)CC2)cc1 (stereo not drawn)	/	.	.	.	.	.	/	/
O=S(=O)(/N=C(/c1ccccc1)N1CCOCC1)c1ccc(F)cc1F	/	/	/	/	.	/	/	/
CCOC(=O)c1c(CSc2ccc(CC)cc2)oc2ccc(O)c(CN(C)C)c12	/	8	.	.	-9.13	-7.4	120.0	0.155
O=[N+]([O-])c1ccccc1CN1CCN(S(=O)(=O)Cc2ccccc2)CC1	/	.	.	.	.	.	/	/
Cc1cccc(NS(=O)(=O)c2cc(C(=O)NCCC3=CCCCC3)ccc2Cl)c1	.	.	.	.	-12.2	.	118.3	0.152
COn1c(=O)c(-c2cccs2)[n+]([O-])c2ccccc21	.	.	.	.	-10.4	.	87.0	0.109
